KLK7 zymogen act – proKLK7 zymogen activators, primary screen, biochemical, fluorescence intensity | purified proKLK7, EDANS-DABCYL substrate fluorescence; 100% is mature enzyme control, 0% vehicle | activation, % at 7 µM | actives 0.9% (n = 370,000) | AID 652039, 2013;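 active = activation above the mean of all tested compounds plus 3 SD, computed per campaign excluding outliers beyond control limits, cut at about 13% in these data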
CR mimetic SO – reduction of superoxide in aged yeast, primary screen, HTS | actives 0.18% (n = 330,000) | superoxide response (% of plate mean), % at 10 µM | S. cerevisiae aged cells, superoxide DHE fluorescence; stronger effect = lower value;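 active = superoxide response under a set limit, about three screen SD below normal, cut at about 65% in these data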;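 note: yeast aged for seven days with compound at 30 °C before DHE staining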
Rce1 inh – yeast Rce1p protease inhibitors, primary screen, biochemical, fluorescence, cell-free homogeneous; AID 2563, 2010; CAAX prenyl protease 2 (Saccharomyces cerevisiae (strain ATCC 204508 / S288c)), Q03530; actives 0.27% (n = 290,000); yeast membranes, quenched prenylated peptide cleavage fluorescence; calls only;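 active = fall in fluorescence gain of 50% or more versus controls, with final raw signal at or below 3038400; inconclusive = same 50% fall but final raw signal above 3038400; inactive = fall in fluorescence gain under 50%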
Target sequence (Q03530 whole entry, looked up): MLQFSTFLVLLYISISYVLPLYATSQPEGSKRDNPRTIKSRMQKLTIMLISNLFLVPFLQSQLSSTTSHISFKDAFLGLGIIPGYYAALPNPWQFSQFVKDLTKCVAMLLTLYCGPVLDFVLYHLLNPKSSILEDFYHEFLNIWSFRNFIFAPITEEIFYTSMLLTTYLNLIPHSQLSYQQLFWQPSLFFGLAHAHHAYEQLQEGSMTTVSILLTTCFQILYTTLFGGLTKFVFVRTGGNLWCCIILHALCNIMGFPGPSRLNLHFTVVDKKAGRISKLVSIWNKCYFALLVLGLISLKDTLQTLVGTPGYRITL
V-ATPase pHluor – regulators of yeast V-ATPase proton pumping, primary screen, pHLuorin cytosolic pH fluorescence | actives 0.37% (n = 350,000) | AID 504577, 2011 | response, % at 10 µM | S. cerevisiae; in the data active = response mostly above about 7.3%, no sharp cut-off; inactive = mostly below about 5.4%; note: actives read high
MIN6 prolif – inducers of MIN6 beta-cell proliferation, primary screen, ATP luminescence, uHTS; MIN6 cells proliferation, ATPlite luminescence, 48 h; cells starved in 0.2% serum; 100% = growth in 10% serum; proliferation, % at 10 µM; actives 0.29% (n = 330,000);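 active = compounds whose signal lies at least 3.5 SD above the mean of all wells on their plate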
T cell modulator – modulators of CD8 T cell-vesicle binding, primary screen, mouse 2C CD8+ T cells, flow cytometry. 2C CD8+ T cell-vesicle binding; stronger effect = lower value. response (vesicle binding), % at 7 µM. actives 0.068% (n = 330,000);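 active = response, share of CD8 T cells binding vesicles, and their 90th percentile fluorescence all below set limits, cut at about 80% in these data, passing the limit was not always enough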;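 note: values below 100% mean blocked vesicle binding to the CD8+ T cells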
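Incubation: binding step 1.5 h, 37 °C, antibody labelling 20 min, ice; system: murine 2C transgenic CD8+ T lymphocytes; technique: cytometric PE anti-B7-1 and Alexa647 anti-CD8 signals after 1% paraformaldehyde fixation; also added: QL9-charged Drosophila Ld/ICAM-1/B7-1 vesicles; control set: naked versus QL9-loaded vesicles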
proKLK7 act conf – proKLK7 zymogen activators, confirmation, biochemical, fluorescence intensity, triplicate; shares compounds with KLK7 zymogen act; purified proKLK7, EDANS-DABCYL substrate fluorescence; scaled: vehicle 0, mature enzyme 100; activation, % at 7 µM; actives 68% (n = 3,200); AID 686949, 2013;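 active = activation, as change over the incubation, above the mean of all tested compounds plus 3 SD, cut at about 13% in these data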
EDANS-DABCYL int – EDANS-DABCYL substrate optical interference, artefact control for kallikrein-7 zymogen activator project, biochemical, fluorescence intensity, high throughput; shares compounds with KLK7 zymogen act; no enzyme, 4 h; solvent 0%, active enzyme control 100%; activation, % at 7 µM; actives 80% (n = 3,200); AID 686952, 2013;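 active = activation above the all-compound mean plus 3 SD, ignoring values outside control-based bounds, cut at about 4.8% in these data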;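 note: value is the 4 h activation minus the activation read at time zero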
EDANS interf – optically interferes with EDANS-DABCYL fluorescence, kallikrein-7 activator counter-screen | EC50, µM | AID 720493 | shares compounds with KLK7 zymogen act | EDANS-DABCYL peptide fluorescence interference, no enzyme | actives 20% (n = 250);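 active = compounds that raise the fluorescence signal in this interference counterscreen, with EC50 at or below 10 µM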;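 note: intact quenched peptide substrate alone read at 355 nm excitation and 520 nm emission; signal is fluorescence gain from T0 to T4 after four hours at room temperature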
Numbers stand for hits; n = inactive; u = inconclusive; x = no result given; + = active, no number. A selection: hits, their analogues and other compounds. The true share with any hit is near 1.9%.

SMILES	KLK7 zymogen act	CR mimetic SO	Rce1 inh	V-ATPase pHluor	MIN6 prolif	T cell modulator	proKLK7 act conf	EDANS-DABCYL int	others
CCCCNc1nc(-c2ccccc2)cc(C(F)(F)F)c1C(N)=O	19.2	n	n	n	n	n	n	n
O=Cc1cn(-c2ccccc2)nc1-c1cc2cc(O)ccc2oc1=O	197	n	n	n	n	n	561	549
COC(=O)c1cc2c(c3c4ccccc4n(S(=O)(=O)c4cccc(C)c4)c13)C(=O)N(Cc1ccccc1OC)C2	n	x	x	x	x	x	x	x
Cc1noc(C)c1COC(=O)c1cc(S(=O)(=O)N2CCOCC2)ccc1F	n	n	x	n	n	n	x	x
CCc1ccc(OC(=O)Cc2ccc(OC)c(S(=O)(=O)N3CCOCC3)c2)cc1	n	n	x	n	n	n	x	x
CCCc1cc(=O)oc2cc(C)cc(OCC(=O)N3CCC(C(N)=O)CC3)c12	17	n	n	n	n	n	n	10
CCc1cc(=O)oc2cc(C)cc(OCC(=O)C(C)(C)C)c12	n	n	n	n	n	n	x	x
Fc1ccccc1-c1nc2ccccc2[nH]1	n	n	n	n	n	n	x	x
CN1C(=O)c2ccccc2N(C)C1c1ccc(F)cc1 (stereo unspecified)	19	n	n	n	n	n	27	14	EDANS interf=n
CC(C)n1c(=N)c(C(=O)NCCc2ccccc2)cc2c(=O)n3ccccc3nc21	134	n	n	n	n	n	n	n
CC(=O)C(C)Oc1ccc2c3c(c(=O)oc2c1)CCCCC3 (stereo unspecified)	n	n	n	n	n	n	x	x
COc1ccc(C(O)c2ncc(-c3ccccc3Cl)[nH]2)cc1 (stereo unspecified)	n	x	x	x	x	x	x	x
CC(=O)Oc1ccc2cc(-c3nc4ccccc4n3C)c(=O)oc2c1	39	n	x	n	n	n	76	80
C=CCCC1CN(Cc2ccc(OC)cc2)S(=O)(=O)c2c(Oc3ccc(F)cc3OC)cccc2O1 (stereo unspecified)	n	x	x	x	x	x	x	x
COC(=O)c1cc(C(C)c2c[nH]c3ccccc23)n2ccccc12 (stereo unspecified)	n	x	x	x	x	x	x	x
CCCC(=O)Nc1ccc2c(c1)nc1n2CCOC1	n	n	n	n	n	n	x	x
COc1ccc2[nH]c(=O)c(C(=O)O)cc2c1	19	n	n	n	n	n	n	21
CC(=O)c1ccc(-c2ccc(C(=O)N3CCC(C(N)=O)CC3)o2)cc1	24	n	+	n	n	n	27	29
Cc1cccc(-n2c(=O)c(C#N)cc3c(=O)n4ccccc4nc32)c1	16	n	n	n	n	n	51	72
CCC1OC23CCCCC2C(C#N)(C(=N)O3)C1(C#N)C#N (stereo unspecified)	14	n	n	n	n	n	68	62
Cc1ccc(N2C=Nc3ccc(C)c4nc(C)cc2c34)cc1	49.5	n	n	n	n	n	n	n
COc1cc2c(cc1OC)C(c1cc(OC)c(OC)c(OC)c1)C1(O)C(=O)OCC1(O)C2 (stereo unspecified)	56.6	x	x	n	x	x	n	n
CCOCCCNC(=O)C(NC(=O)c1ccc(NC(C)=O)cc1)c1ccc(C)cc1 (stereo unspecified)	n	n	n	n	n	n	x	x
COc1cc(/C=N/NC2=NS(=O)(=O)c3ccccc32)cc(OC)c1OC	n	n	n	n	n	n	x	x
COc1ccc(C2CC(c3ccncc3)=NN2c2ccc(S(N)(=O)=O)cc2)cc1 (stereo unspecified)	91.3	n	x	n	x	x	n	8.8
COc1ccc(NC(=O)N(C)C[C@@H]2OCc3cnnn3CCCC(=O)N([C@@H](C)CO)C[C@@H]2C)cc1	n	x	x	x	x	x	x	x
Cc1ccc(NC(=O)CCS(=O)(=O)c2ccccc2)cc1C	n	x	x	x	x	x	x	x
Cc1nc(-c2coc3c(CN(C)C)c(O)ccc3c2=O)cs1	18.9	n	n	n	n	n	41.6	42.5
O=C(CSc1n[nH]c(=O)n1-c1ccccc1)Nc1ccccc1	n	n	n	n	n	n	x	x

Compound activity deposited in PubChem by several laboratories.
